Active and inactive are the calls of the source. The calls are words filed in the database; no cut-off is given here.
How the values were obtained:
[1] = biological target: T1, Mast/stem cell growth factor receptor Kit (Homo sapiens, UniProt P10721); assay: Inhibition of c-KIT (unknown origin) by ELISA method
Method in brief: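 Phosphotyrosine ELISA with purified kinase (20 ng) and 5 µM ATP in buffer (50 mM HEPES pH 7.4, 20 mM MgCl2, 0.1 mM MnCl2, 0.2 mM Na3VO4, 1 mM DTT), 1 h at 37 °C, DMSO ≤1%. Detection by PY99 antibody, then HRP anti-mouse IgG with o-phenylenediamine, A490. IC50 by Logit from at least three independent tests.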

[2] = biological target: T1, Mast/stem cell growth factor receptor Kit; assay: Inhibition of c-KIT phosphorylation (unknown origin) expressed in human NCI-H526 cells at 0.001 to 1 uM incubated for 2 hrs by Western blot method; type: cell-based
Method in brief: (§1)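 Cells grown to half-confluence and serum-starved 24 h, then treated 2 h at 0.001, 0.01, 0.1 and 1 µM. Afterwards stimulated at 37 °C with 20 ng/ml SCF-1, PDGF-BB or VEGF as appropriate to the receptor. Phosphorylation assessed by western blot.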

[3] = biological target: Vascular endothelial growth factor receptor 2 (Homo sapiens, UniProt P35968); assay: Inhibition of KDR phosphorylation (unknown origin) expressed in human HUVEC at 0.001 to 1 uM incubated for 2 hrs by Western blot method; type: cell-based; method in brief: as §1
[4] = Cytotoxicity against human SKBR3 cells assessed as inhibition of cell growth after 72 hrs by sulforhodamine B assay; type: functional, cell-based; settings: SK-BR-3, 72 h
Method in brief: (§2)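 Cells grown in RPMI-1640 with 5% FBS and plated at 5.0×10^4/ml. Next day exposed to 0.5–5000 ng/ml for 3 days. Survival read by sulforhodamine B staining. IC50 taken from growth curves; mean of at least three determinations.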

BT-474 [5] = assay: Cytotoxicity against human BT474 cells assessed as inhibition of cell growth after 72 hrs by sulforhodamine B assay; type: functional, cell-based; settings: BT-474, 72 h; method in brief: as §2
A-431 = assay: Cytotoxicity against human A431 cells assessed as inhibition of cell growth after 72 hrs by sulforhodamine B assay; type: functional, cell-based; settings: A-431, 72 h; method in brief: as §2
MCF7 = assay: Cytotoxicity against human MCF7 cells assessed as inhibition of cell growth after 72 hrs by sulforhodamine B assay; type: functional, cell-based; settings: MCF7, 72 h; method in brief: as §2
BT-474 [6] = assay: Induction of cell cycle arrest in human BT474 cells assessed as accumulation at G1 phase at 0.001 uM incubated for 12 hrs by propidium iodide staining based flow cytometry (reference value: 67%); type: functional
BT-474 [7] = assay: Induction of cell cycle arrest in human BT474 cells assessed as accumulation at G2/M phase at 0.001 uM incubated for 12 hrs by propidium iodide staining based flow cytometry (reference value: 14%); type: functional
BT-474 [8] = assay: Induction of cell cycle arrest in human BT474 cells assessed as accumulation at S phase at 0.001 uM incubated for 12 hrs by propidium iodide staining based flow cytometry (reference value: 19%); type: functional
BT-474 [9] = assay: Induction of apoptosis in human BT474 cells at 0.001 uM incubated for 12 hrs by propidium iodide staining based flow cytometry (reference value: 1%); type: functional
BT-474 [10] = assay: Induction of cell cycle arrest in human BT474 cells assessed as accumulation at G1 phase at 0.01 uM incubated for 12 hrs by propidium iodide staining based flow cytometry (reference value: 67%); type: functional
BT-474 [11] = assay: Induction of apoptosis in human BT474 cells at 0.01 uM incubated for 12 hrs by propidium iodide staining based flow cytometry (reference value: 1%); type: functional
BT-474 [12] = assay: Induction of cell cycle arrest in human BT474 cells assessed as accumulation at S phase at 0.1 uM incubated for 12 hrs by propidium iodide staining based flow cytometry (reference value: 19%); type: functional
BT-474 [13] = assay: Induction of apoptosis in human BT474 cells at 0.1 uM incubated for 12 hrs by propidium iodide staining based flow cytometry (reference value: 1%); type: functional
BT-474 [14] = assay: Induction of cell cycle arrest in human BT474 cells assessed as accumulation at S phase at 1 uM incubated for 12 hrs by propidium iodide staining based flow cytometry (reference value: 19%); type: functional
BT-474 [15] = assay: Induction of cell cycle arrest in human BT474 cells assessed as accumulation at G2/M phase at 10 uM incubated for 12 hrs by propidium iodide staining based flow cytometry (reference value: 14%); type: functional
BT-474 [16] = assay: Induction of cell cycle arrest in human BT474 cells assessed as accumulation at S phase at 10 uM incubated for 12 hrs by propidium iodide staining based flow cytometry (reference value: 19%); type: functional
[17] = Antitumor activity against human Calu3 cells xenografted in BALB/cA mouse assessed as tumor growth inhibition at 100 mg/kg, po; type: functional; settings: Calu-3, read-out: TGI
Method in brief: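 Female BALB/cA nude mice, 6–7 weeks old, implanted s.c. on midright side with 2×10^6 Calu-3 cells in 0.2 ml PBS. Grouped at 60–150 mm³ tumour volume (6 per treated group, 12 vehicle). Oral dosing in 0.5% CMC with 0.1% Tween-80. Caliper volume = L×W²×0.5; inhibition = (1 − T/C)×100% on relative tumour volume; weight tracked for 21 d.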

[18] = AUC (0 to 24 hrs) in Beagle dog at 240 mg/kg, po administered as single dose measured after 0.25 to 24 hrs post dose by LC/MS/MS method; type: ADME, organism-based, Canis lupus familiaris; design: time < 24 hr, dose 240 mg/kg, route oral; settings: plasma
Method in brief: (§3)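 Single oral gavage of 240 mg/kg to beagle dogs (n = 6). Blood sampled at 0.25–24 h, kept on ice, centrifuged within 1 h (1000 × g, 4 °C, 15 min), plasma stored at −20 °C. Drug quantified by validated LC/MS/MS. AUC0–24 from non-compartmental analysis; Cmax and MRT taken directly from concentration–time data.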

[19] = Mean residence time in Beagle dog at 240 mg/kg, po administered as single dose measured after 0.25 to 24 hrs post dose by LC/MS/MS method; type: ADME, organism-based, Canis lupus familiaris; design: dose 240 mg/kg, route oral; settings: in vivo; method in brief: as §3
[20] = AUC (0 to infinity) in Beagle dog at 240 mg/kg, po dosed for 14 days by LC/MS/MS method; type: ADME, organism-based, Canis lupus familiaris; design: time infinity, dose 240 mg/kg, route oral; settings: plasma
Method in brief: (§4)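 Beagle dogs (n = 6) dosed by oral gavage at 240 mg/kg daily for 14 consecutive days. Blood taken predose and at 0.25–24 h on days 1 and 14, plasma stored at −20 °C, analysed by validated LC/MS/MS. Half-life and AUC by model-independent methods; Cmax and MRT read from concentration–time data.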

[21] = Clearance in Beagle dog at 240 mg/kg, po dosed for 14 days by LC/MS/MS method; type: ADME, organism-based, Canis lupus familiaris; design: dose 240 mg/kg, route oral; settings: in vivo; method in brief: as §4
[22] = Mean residence time in Beagle dog at 240 mg/kg, po dosed for 14 days by LC/MS/MS method; type: ADME, organism-based, Canis lupus familiaris; design: dose 240 mg/kg, route oral; settings: in vivo; method in brief: as §4
[23] = biological target: T2, Epidermal growth factor receptor (Homo sapiens, UniProt P00533); settings: A-431, 0.001 to 1 uM
[24] = biological target: T2, Epidermal growth factor receptor; settings: A-431, 0.001 to 10 uM
MDA-MB-453 = assay: cells; settings: Homo sapiens, MDA-MB-453, 72 h
NCI-H460 = assay: cells; settings: Homo sapiens, NCI-H460, 72 h

T2 sequence (P00533 whole entry): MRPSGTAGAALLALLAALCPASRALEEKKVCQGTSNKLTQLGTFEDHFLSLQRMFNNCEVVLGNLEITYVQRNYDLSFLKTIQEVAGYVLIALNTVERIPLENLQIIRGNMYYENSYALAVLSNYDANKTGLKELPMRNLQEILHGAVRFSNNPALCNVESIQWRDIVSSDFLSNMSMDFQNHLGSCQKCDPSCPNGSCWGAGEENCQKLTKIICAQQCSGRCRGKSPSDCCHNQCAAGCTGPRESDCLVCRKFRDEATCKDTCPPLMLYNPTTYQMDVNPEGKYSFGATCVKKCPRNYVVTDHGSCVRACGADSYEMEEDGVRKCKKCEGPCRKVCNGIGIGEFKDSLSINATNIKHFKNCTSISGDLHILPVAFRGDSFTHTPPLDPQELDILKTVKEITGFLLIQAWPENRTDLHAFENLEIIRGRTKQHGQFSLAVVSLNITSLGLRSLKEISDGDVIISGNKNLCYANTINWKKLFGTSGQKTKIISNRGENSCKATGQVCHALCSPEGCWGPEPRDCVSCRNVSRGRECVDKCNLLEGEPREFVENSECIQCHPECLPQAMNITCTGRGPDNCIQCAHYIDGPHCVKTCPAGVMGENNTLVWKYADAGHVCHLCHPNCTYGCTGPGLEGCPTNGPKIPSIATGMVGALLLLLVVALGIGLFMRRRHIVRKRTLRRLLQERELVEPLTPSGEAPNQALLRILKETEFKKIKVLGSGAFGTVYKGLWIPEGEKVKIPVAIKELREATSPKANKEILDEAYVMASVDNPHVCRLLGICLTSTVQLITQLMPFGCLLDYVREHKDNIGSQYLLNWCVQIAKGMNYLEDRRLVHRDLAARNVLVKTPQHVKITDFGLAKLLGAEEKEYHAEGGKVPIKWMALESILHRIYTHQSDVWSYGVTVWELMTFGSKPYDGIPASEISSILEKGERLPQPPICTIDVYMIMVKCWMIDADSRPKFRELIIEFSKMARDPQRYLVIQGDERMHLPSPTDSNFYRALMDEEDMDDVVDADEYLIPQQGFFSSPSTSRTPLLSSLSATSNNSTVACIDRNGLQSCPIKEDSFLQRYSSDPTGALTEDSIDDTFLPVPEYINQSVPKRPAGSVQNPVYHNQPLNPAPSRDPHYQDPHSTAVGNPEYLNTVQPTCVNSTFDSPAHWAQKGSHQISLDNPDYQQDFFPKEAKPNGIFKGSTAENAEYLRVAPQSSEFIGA
T1 sequence (P10721 whole entry): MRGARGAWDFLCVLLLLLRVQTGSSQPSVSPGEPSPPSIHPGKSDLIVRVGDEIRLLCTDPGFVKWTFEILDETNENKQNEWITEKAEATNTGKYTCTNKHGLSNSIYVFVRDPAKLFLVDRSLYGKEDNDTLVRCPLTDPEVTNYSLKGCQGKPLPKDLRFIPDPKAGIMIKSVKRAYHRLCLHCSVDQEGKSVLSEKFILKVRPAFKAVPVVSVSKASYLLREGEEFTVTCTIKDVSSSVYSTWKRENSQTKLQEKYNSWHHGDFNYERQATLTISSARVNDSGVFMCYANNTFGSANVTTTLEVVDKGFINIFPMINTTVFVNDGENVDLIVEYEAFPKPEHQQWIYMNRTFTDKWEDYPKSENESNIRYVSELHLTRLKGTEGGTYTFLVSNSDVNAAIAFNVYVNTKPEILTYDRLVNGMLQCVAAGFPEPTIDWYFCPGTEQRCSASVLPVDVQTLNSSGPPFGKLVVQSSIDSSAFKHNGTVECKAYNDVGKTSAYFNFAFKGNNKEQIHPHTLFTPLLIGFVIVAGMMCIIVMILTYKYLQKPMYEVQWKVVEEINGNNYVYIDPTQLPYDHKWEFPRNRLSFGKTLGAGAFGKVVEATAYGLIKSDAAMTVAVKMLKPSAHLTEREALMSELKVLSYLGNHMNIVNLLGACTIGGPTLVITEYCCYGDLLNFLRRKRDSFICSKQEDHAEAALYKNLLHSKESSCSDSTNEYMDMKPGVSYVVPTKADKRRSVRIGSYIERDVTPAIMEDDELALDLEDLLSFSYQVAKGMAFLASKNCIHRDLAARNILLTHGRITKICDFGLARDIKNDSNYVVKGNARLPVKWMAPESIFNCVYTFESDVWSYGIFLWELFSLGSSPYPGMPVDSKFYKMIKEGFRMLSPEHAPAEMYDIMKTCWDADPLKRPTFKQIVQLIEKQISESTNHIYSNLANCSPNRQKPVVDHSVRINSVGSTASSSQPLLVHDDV
Sequence of Vascular endothelial growth factor receptor 2 (P35968 whole entry): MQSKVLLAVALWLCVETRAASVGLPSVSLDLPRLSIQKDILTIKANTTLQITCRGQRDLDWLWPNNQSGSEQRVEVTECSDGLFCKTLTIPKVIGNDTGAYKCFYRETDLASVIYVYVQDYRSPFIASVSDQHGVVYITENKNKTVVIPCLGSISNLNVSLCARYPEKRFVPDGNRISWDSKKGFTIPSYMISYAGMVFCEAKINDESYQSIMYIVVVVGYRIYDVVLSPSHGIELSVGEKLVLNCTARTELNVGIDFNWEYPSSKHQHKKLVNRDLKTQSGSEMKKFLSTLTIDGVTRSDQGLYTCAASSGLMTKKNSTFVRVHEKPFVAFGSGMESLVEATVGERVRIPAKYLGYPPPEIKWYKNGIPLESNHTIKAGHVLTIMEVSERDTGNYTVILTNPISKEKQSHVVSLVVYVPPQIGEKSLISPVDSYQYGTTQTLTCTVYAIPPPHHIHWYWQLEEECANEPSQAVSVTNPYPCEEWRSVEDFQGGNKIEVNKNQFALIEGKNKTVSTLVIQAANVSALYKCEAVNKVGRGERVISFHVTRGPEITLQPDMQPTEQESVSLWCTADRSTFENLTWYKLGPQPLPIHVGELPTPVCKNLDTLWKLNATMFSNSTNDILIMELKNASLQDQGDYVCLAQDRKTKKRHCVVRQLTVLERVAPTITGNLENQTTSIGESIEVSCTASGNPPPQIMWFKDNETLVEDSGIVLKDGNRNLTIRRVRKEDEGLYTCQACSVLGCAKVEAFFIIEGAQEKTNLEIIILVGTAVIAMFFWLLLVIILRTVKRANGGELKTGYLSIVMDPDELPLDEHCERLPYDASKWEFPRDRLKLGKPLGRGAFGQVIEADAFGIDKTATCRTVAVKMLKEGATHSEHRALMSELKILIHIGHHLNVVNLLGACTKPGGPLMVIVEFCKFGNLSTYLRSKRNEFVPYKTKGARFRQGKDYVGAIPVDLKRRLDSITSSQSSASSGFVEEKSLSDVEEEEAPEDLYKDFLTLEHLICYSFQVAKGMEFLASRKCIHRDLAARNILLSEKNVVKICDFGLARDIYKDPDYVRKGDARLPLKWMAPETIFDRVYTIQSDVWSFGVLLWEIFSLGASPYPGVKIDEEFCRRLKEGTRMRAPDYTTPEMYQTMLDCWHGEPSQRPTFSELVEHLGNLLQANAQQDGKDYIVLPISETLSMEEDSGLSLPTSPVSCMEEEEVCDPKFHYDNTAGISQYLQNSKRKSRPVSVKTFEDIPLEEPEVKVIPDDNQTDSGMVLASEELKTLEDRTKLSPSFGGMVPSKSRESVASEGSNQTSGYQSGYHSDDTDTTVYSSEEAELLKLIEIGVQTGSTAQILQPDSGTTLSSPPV

CN(C)[C@H](CS(C)(=O)=O)c1ccc(-c2ccc3ncnc(Nc4ccc(OCc5cccc(F)c5)c(Cl)c4)c3c2)o1
IC50 [1]: > 200000 nM
inhibition [2]: inactive
inhibition [3]: inactive
IC50 [4]: 18.4 nM
IC50 (BT-474 [5]): 28.8 nM
IC50 (A-431): 634 nM
IC50 (MCF7): 5670 nM
Activity (BT-474 [6]): 70%
Activity (BT-474 [7]): 14%
Activity (BT-474 [8]): 16%
Activity (BT-474 [9]): 1%
Activity (BT-474 [10]): 77%
Activity (BT-474 [11]): 1%
Activity (BT-474 [12]): 5%
Activity (BT-474 [13]): 4%
Activity (BT-474 [14]): 6%
Activity (BT-474 [15]): 12%
Activity (BT-474 [16]): 8%
inhibition in vivo at 100 mg/kg [17]: 68%
AUC(0-t) at 24 h [18]: 29800 ng·h/mL
MRT [19]: 6.1 h
AUC(0-inf) [20]: 30600 ng·h/mL
CL/F [21]: 432 mL/min
MRT [22]: 6.6 h
inhibition [23]: Dose-dependent effect
inhibition [24]: Dose-dependent effect
IC50 (MDA-MB-453): 260 nM
IC50 (NCI-H460): > 100000 nM

Reference: ChEMBL document CHEMBL3352165 (Eur J Med Chem, 2014)
